Assay results reported in ChEMBL document CHEMBL3272318, “Antimalarials. 8. Synthesis of amino ethers as candidate antimalarials” (J Med Chem, 1976).
The source made the active and inactive calls. The calls are words filed in the database; no cut-off is given here.

Experiments:
[1] = system: Plasmodium berghei; test: Antimalarial activity against blood schizont stage of Plasmodium berghei infected in mouse at 640 mg/kg; type: functional, organism-based; parameters: dose 640 mg/kg
[2] = species on record: Mus musculus; test: Toxicity in mouse infected with blood schizont stage of Plasmodium berghei; type: organism-based; details: in vivo
[3] = system: Plasmodium gallinaceum; test: Antimalarial activity against sporozoite stage of Plasmodium gallinaceum infected in chick at 480 mg/kg; type: functional, organism-based; parameters: dose 480 mg/kg
Method in brief: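 Prophylactic screen run at the Rane Laboratory (University of Miami) in chicks infected with Plasmodium gallinaceum. Compounds were tested at doses up to 480 mg/kg.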

Row | SMILES | Activity [1] | Activity [2] | Activity [3]
1 | CC1(C2CCN(C(=O)O)CC2)OC1c1ccc(Cl)cc1 (stereo unspecified) | inactive | Toxic | inactive
2 | COC(CC1CCNCC1)c1ccc(Cl)cc1.Cl (stereo unspecified) | inactive | Toxic | inactive
3 | CCOC(C)(Cc1ccc(Cl)cc1)C1CCNCC1.Cl (stereo unspecified) | inactive | Toxic | inactive
4 | CN1CCC(C2(C)OC2c2ccc(Cl)cc2)CC1.Cc1ccc(S(=O)(=O)O)cc1 (stereo unspecified) | inactive | Toxic | inactive
5 | COC(c1ccc(Cl)cc1)C(C)C1CCNCC1.Cl (stereo unspecified) | inactive | Toxic | inactive
6 | CC(C)(Br)C(=O)c1ccc(-c2ccc(Cl)cc2)cc1 | inactive | Toxic | inactive
7 | CCC(Cc1ccc(Cl)cc1)(OC)C1CCCNC1.O=C(O)CCC(=O)O (stereo unspecified) | inactive | Toxic | inactive
8 | CCOC(c1ccc(Cl)cc1)C(C)C1CCNCC1.O=C(O)CCC(=O)O (stereo unspecified) | inactive | Toxic | inactive
9 | CCC(CC1CCNCC1)(OC)c1ccc(Cl)cc1 (stereo unspecified) | inactive | Toxic | inactive
10 | CCC(CC1CCCNC1)(OC)c1ccc(Cl)cc1 (stereo unspecified) | inactive | Toxic | inactive
11 | CC(C)(Br)C(=O)c1ccc(Cl)cc1 | inactive | Toxic | inactive
12 | CCOC(C)(CC1CCNCC1)c1ccc(Cl)cc1 (stereo unspecified) | inactive | Toxic | inactive
